# Source: PubChem BioAssay (several laboratories)
# HSF1 inh: HSF1 inhibition | NIH3T3-HGL HSE-luciferase, MG132-induced, luminescence 8 h; active compounds read low | activity change, negative = inhibition, % at 7.5 µM (by protocol) | actives 0.77% (n = 300,000) | AID 2098;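 active = more than half of replicate wells show activity change below -50%, luminescence cut by over half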;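 note: luciferase reports HSF-1 transcriptional activity via heat shock element; 0% = median of DMSO wells and -100% = zero luminescence signal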
# CHT PAM: allosteric activators of human choline transporter CHT; B-score at 10 µM; CHT-expressing cells, membrane potential dye, choline EC20; active compounds read high; LV-AA mutant CHT in HEK293 cells; actives 0.49% (n = 310,000);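 active = initial fluorescence not abnormally high and integrated response B-score, plate-corrected, over 3 SD above library mean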
# Target sequence (Q9GZV3 whole entry, looked up): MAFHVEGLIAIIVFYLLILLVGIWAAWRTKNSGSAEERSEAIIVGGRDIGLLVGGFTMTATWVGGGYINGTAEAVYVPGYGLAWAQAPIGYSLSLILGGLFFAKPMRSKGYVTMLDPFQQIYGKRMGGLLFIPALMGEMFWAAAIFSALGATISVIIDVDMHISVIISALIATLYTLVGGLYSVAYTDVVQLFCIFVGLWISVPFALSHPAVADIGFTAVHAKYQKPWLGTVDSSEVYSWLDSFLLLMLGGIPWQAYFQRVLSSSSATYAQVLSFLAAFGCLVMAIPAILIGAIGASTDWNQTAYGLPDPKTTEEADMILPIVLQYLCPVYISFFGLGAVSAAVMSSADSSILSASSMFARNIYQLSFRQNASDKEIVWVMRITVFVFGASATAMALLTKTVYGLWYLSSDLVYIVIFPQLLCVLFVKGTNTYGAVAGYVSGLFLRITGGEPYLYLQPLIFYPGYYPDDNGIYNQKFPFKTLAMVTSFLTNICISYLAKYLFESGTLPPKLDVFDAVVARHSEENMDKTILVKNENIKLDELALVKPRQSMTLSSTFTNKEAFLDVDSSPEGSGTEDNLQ
# HSF1 activator: increases HSF-1 driven luciferase reporter signal. NIH3T3-HGL HSF-1 luciferase reporter, MG132, 8 h; 100% = twice DMSO control signal. actives 1.7% (n = 300,000). activation, % at 9 µM;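 active = mean replicate activation of at least 50% with a set share of replicates each reaching 50%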;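 note: 0% = median of the neutral control wells and 100% = twice that signal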
# CHT inh: inhibits the human high affinity choline transporter. B-score at 10 µM. actives 0.86% (n = 310,000). AID 488975. Q9GZV3. CHT-expressing cells, membrane potential dye, choline response; active compounds read low;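 active = B-score over 3 SD under the library average, and starting fluorescence ratio not unusually high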;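 note: choline stimulus applied at its EC90 after an EC20 pre-addition; B-score computed on integrated fluorescence ratio after choline addition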
# PHOSPHO1 block: inhibitors of human PHOSPHO1 phosphatase; Q8TCT1; recombinant PHOSPHO1, absorbance phosphatase assay; inhibition, % at 13.3 µM; actives 1.1% (n = 290,000); AID 1565; in the data active = inhibition above about 60%
# Lipid droplet: modulators of hepatic lipid droplet formation; AML12 mouse hepatocytes, oleate lipid droplets, BODIPY imaging; inhibition, % at 6.5 µM; actives 0.4% (n = 240,000); AID 1656;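 active = lipid droplet intensity inhibited by at least 50%, with more than 500 cells counted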
#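 Assay system: AML12 hepatocytes (mouse) / Also added: 100 µM oleic acid challenge / Times: overnight treatment with compound plus oleate / Detection: high-content imaging of BODIPY-stained droplets and DAPI nuclei / Evaluation: % inhibition of lipid droplet signal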
# * marks the source's active call; other numbers are inactive results; i = inactive; / = no result shown. Compounds with a hit are over-represented: about 4.9% of the library has one in this group of screens.
SMILES,HSF1 inh,CHT PAM,HSF1 activator,CHT inh,PHOSPHO1 block,Lipid droplet
O=C(NC(=S)N1CCN(c2ccc(C(F)(F)F)cc2[N+](=O)[O-])CC1)c1cccs1,-94*,i,-94,i,21,6
Cn1c(CSc2nc3ccccc3s2)n[nH]c1=S,-4,i,-9,i,73*,-5
Clc1ccc(-c2ccc(-c3nn4c(-c5ccco5)nnc4s3)o2)cc1,10,i,46,i,/,/
c1ccc(N2CCOCCOCCOCCOCC2)cc1,-10,i,1,i,16,-23
COc1ccccc1C(=O)Nc1nc2ccccc2s1,-88*,i,-90,i,-13,-11
Cc1oc(=O)c(NC(=O)c2cccc(Cl)c2)cc1C(=O)c1ccccc1,74,i,123*,i,-30,/
Cc1cc([N+](=O)[O-])ccc1NC(=O)c1csc(C)c1C,24,i,53*,i,36,-5
COc1ccc(C(=O)OCCN2C(=O)c3ccccc3C2=O)cc1,5,i,20,i,13,/
COc1ccc(C(NC(=O)c2ccc(=O)[nH]c2)C(=O)Nc2ccc(C(C)C)cc2)cc1 (stereo not given),-61*,i,-72,i,24,-2
CCOC(=O)c1c(S(=O)(=O)NCC(=O)Nc2cccc(C)c2)c(C)n(C)c1C,4,i,23,i,70*,-8
O=C(Nc1nnc(-c2ccco2)s1)c1ccccc1,8,i,10,i,74*,/
O=C(COc1ccc([N+](=O)[O-])cc1)Nc1cc(C(=O)O)cc(C(=O)O)c1,-5,i,-16,i,-8,6
CCOc1ccccc1C1NC(=O)CCC1[N+](=O)[O-] (stereo not given),-4,i,-7,i,26,20
CCOC(=O)Nc1ccc(C(=O)Oc2ccccc2)c(O)c1,42,i,68*,i,-14,/
CCC1CSC(Nc2ccc(C(=O)/C=C/c3ccc(Oc4ccccc4)cc3)cc2)=N1 (stereo not given),14,i,14,i,-15,-7
NS(=O)(=O)c1cc2c(cc1Cl)NCNS2(=O)=O,-69*,i,-75,i,-1,-8
CN(c1ccccc1)S(=O)(=O)c1nnc(NC(=O)c2ccco2)s1,1,i,20,i,12,-7
COc1cc(/C=C2/C(=O)NN(c3ccc(C)c(Cl)c3)C2=O)cc([N+](=O)[O-])c1O,-4,i,-2,i,28,0
COc1ccc(OCC(O)Cn2c(N3CCCCC3)nc3c2c(=O)n(C)c(=O)n3C)cc1 (stereo not given),-8,i,1,i,32,-30
S=c1nc(-c2cccc(Cl)c2)[nH][nH]1,4,i,5,i,-5,0
O=C1c2ccc(-c3nc4ccccc4o3)cc2C(=O)N1Cc1cccnc1,-21,i,-11,i,/,/
COCCNC(=O)/C(C#N)=C/c1ccc(OCc2ccc(F)cc2)cc1,4,i,14,i,-3,-16
Nc1c(N(Cc2ccccc2)C(=O)COc2ccc(F)cc2)c(=O)[nH]c(=O)n1Cc1ccccc1,-5,i,2,i,/,5
CN(CC(=O)NCC1CCCCC1)S(=O)(=O)c1ccc(Cl)cc1,-4,i,4,i,31,-27
Cn1c(CO)cnc1SCC(=O)c1ccc(Cl)cc1,48,i,80*,i,4,/
SMILES,HSF1 inh,CHT PAM,HSF1 activator,CHT inh,PHOSPHO1 block,Lipid droplet
CC(C)(c1ccccc1)c1ccc(OCCCN2CCNCC2)cc1,21,i,56*,i,59,-12
CCn1c(COc2ccccc2)nnc1SCc1ccc(C#N)cc1,38,i,56*,i,50,/
O=C(CSc1nc(C2CCCCC2)nc2ccccc12)NCc1ccco1,37,i,59*,i,41,-2
CCOC(=O)c1cccc(NC(=O)C2CCCN(S(=O)(=O)c3c(C)nn(C)c3C)C2)c1 (stereo not given),/,i,/,i,26,/
O=C(Nc1ccc(Cl)cc1Cl)C1=Cc2ccccc2OC1,32,i,53*,i,0,26
CCCCCSc1nc(C)c(CC(=O)O)c(=O)[nH]1,-92*,i,-94,i,4,-2
CCn1cc(C(=O)NCC2CCCO2)c(=O)c2cc(S(=O)(=O)N(C)C3CCCCC3)ccc21 (stereo not given),3,i,8,i,-20,12
